The source of these data is ChEMBL document CHEMBL2346551, “A new series of N2-substituted-5-(p-toluenesulfonylamino)phthalimide analogues as α-glucosidase inhibitors” (Bioorg Med Chem Lett, 2013).

Some results are limits rather than exact numbers.

Test [1] in a line: Inhibition of rat alpha-amylase using amylose as substrate by colorimetric analysis.
Test [2] in a line: Inhibition of Saccharomyces cerevisiae alpha-glucosidase using 4-nitrophenyl alpha D-glucopyranoside as substrate assessed as release of 4-nitrophenol incubated for 5 mins prior to substrate addition measured after 10 mins. The procedure, abridged:
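Yeast α-glucosidase assayed at 37 °C with 4-nitrophenyl α-D-glucopyranoside as substrate in 10 mM sodium phosphate buffer, pH 7.28. […] Absorbance rise at 400 nm compared with a DMSO control; IC50 read graphically from percent activity versus log concentration.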

Test [3] addresses Maltase-glucoamylase, intestinal (Rattus norvegicus). In words: Inhibition of rat intestinal maltase using maltose as substrate by colorimetric analysis.
Test [4] concerns the target Lactase/phlorizin hydrolase (Rattus norvegicus, UniProt Q02401). In words: Inhibition of rat intestinal lactase using lactose as substrate by colorimetric analysis.

The IC50 is the concentration that inhibits the measured activity by half.

Sequence of Lactase/phlorizin hydrolase (Q02401 868-1928 limits assumed): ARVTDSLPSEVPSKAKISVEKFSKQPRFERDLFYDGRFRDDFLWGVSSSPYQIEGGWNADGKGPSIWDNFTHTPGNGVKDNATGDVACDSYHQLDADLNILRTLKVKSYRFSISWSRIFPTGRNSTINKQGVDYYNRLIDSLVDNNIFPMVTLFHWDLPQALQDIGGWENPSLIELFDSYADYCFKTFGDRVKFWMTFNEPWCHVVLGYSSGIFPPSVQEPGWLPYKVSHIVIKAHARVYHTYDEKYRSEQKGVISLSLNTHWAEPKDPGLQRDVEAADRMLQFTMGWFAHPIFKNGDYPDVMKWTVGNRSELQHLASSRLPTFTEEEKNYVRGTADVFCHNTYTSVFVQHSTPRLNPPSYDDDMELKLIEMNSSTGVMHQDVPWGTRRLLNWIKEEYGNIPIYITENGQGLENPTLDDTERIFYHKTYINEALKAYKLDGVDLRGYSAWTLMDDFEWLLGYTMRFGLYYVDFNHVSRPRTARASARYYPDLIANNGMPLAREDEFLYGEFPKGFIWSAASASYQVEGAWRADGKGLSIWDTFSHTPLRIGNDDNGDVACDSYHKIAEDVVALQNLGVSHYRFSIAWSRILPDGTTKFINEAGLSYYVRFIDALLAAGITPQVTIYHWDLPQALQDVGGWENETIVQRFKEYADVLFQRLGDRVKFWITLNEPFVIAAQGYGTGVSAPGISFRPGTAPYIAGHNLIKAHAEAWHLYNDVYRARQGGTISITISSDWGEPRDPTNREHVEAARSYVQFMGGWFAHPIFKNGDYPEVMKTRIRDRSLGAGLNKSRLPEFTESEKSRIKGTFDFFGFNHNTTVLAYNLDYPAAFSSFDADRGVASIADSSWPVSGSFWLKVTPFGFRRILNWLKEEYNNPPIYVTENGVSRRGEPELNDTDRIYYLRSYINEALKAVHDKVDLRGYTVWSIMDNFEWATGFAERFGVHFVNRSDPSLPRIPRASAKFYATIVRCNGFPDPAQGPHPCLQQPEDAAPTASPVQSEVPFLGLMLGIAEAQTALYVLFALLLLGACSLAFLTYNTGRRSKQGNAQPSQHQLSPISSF

Regarding `O=C1c2ccc([N+](=O)[O-])cc2C(=O)N1CCNc1ccccc1`, the IC50 was over 200 µM in test [1], 68.9 µM in test [2], 111 µM in test [3] and over 200 µM in test [4].

Consider `Cc1ccc(S(=O)(=O)Nc2ccc3c(c2)C(=O)N(CCCCBr)C3=O)cc1`, for which the IC50 in test [1] was over 200 µM; in test [2], 69.7 µM; in test [3], over 200 µM; in test [4], over 200 µM.

`Cc1ccc(S(=O)(=O)Nc2ccc3c(c2)C(=O)N(CCBr)C3=O)cc1`: the IC50 is over 200 µM in test [1], 94.2 µM in test [2], over 200 µM in test [3] and over 200 µM in test [4].

`Cc1ccc(S(=O)(=O)Nc2ccc3c(c2)C(=O)N(Cc2ccccc2F)C3=O)cc1`: the half-inhibitory concentration (IC50) in test [1] was over 200 µM; in test [2] it was 40.8 µM; in test [3] it was 195 µM; in test [4], 180 µM.

On to `Cc1ccc(S(=O)(=O)Nc2ccc3c(c2)C(=O)N(Cc2ccc(C#N)cc2)C3=O)cc1`, for which the IC50 in test [1] is over 200 µM; in test [2], 66.5 µM; in test [4] it was 199 µM.

Consider `Cc1ccc(S(=O)(=O)Nc2ccc3c(c2)C(=O)N(Cc2ccc(C(N)=O)cc2)C3=O)cc1`, for which the IC50 in test [1] was over 200 µM; in test [2] it was 60.3 µM; in test [4] it was 84.1 µM.

With `Cc1ccc(S(=O)(=O)Nc2ccc3c(c2)C(=O)N(CCOc2ccc(O)cc2)C3=O)cc1`, the IC50 was over 200 µM in test [1], 25.5 µM in test [2], 47.7 µM in test [3] and 100 µM in test [4].

`Cc1ccc(S(=O)(=O)Nc2ccc3c(c2)C(=O)N(CCOc2ccccc2)C3=O)cc1`: the IC50 in test [1] is over 200 µM; in test [2] it was 47.3 µM; in test [4] it was 170 µM.

For `Cc1ccc(S(=O)(=O)Nc2ccc3c(c2)C(=O)N(Cc2ccc(O)c(O)c2)C3=O)cc1`, the IC50 in test [1] is over 200 µM; in test [2] it was 72.6 µM; in test [4], 164 µM.

Turning to `C[C@H]1O[C@H](O[C@H]2[C@H](O)[C@@H](O)[C@@H](O[C@H]3[C@H](O)[C@@H](O)C(O)O[C@@H]3CO)O[C@@H]2CO)[C@H](O)[C@@H](O)[C@@H]1N[C@H]1C=C(CO)[C@@H](O)[C@H](O)[C@H]1O` (stereo not given in full) [ACARBOSE], the IC50 was 8.65 µM in test [1], 235 µM in test [2] and 167 µM in test [4].

For `Cc1ccc(S(=O)(=O)Nc2ccc3c(c2)C(=O)N(CCOc2cccc(O)c2)C3=O)cc1`, the IC50 is over 200 µM in test [1], 28.7 µM in test [2], 55.6 µM in test [3] and 111 µM in test [4].

For the compound `Cc1ccc(S(=O)(=O)Nc2ccc3c(c2)C(=O)N(CCCBr)C3=O)cc1`, the figures for the IC50 in test [1], in test [2] and in test [4] were over 200 µM, 88.4 µM and over 200 µM, respectively.

As to `O=C1c2ccccc2C(=O)N1CCNc1ccccc1`, the IC50 is over 200 µM in test [1], over 200 µM in test [2], 184 µM in test [3] and over 200 µM in test [4].

As for `Cc1ccc(S(=O)(=O)Nc2ccc3c(c2)C(=O)N(Cc2ccccc2)C3=O)cc1`, the IC50 was over 200 µM in test [1], 54.2 µM in test [2], over 200 µM in test [3] and over 200 µM in test [4].

Consider `Cc1ccc(S(=O)(=O)Nc2ccc3c(c2)C(=O)N(CCNc2ccccc2)C3=O)cc1`, for which the IC50 was over 200 µM in test [1], 58.5 µM in test [2], 99.6 µM in test [3] and 177 µM in test [4].

As for `Cc1ccc(S(=O)(=O)Nc2ccc3c(c2)C(=O)N(C)C3=O)cc1`, the IC50 in test [1], in test [2], in test [3] and in test [4] was over 200 µM each time.

Take `Cc1ccc(S(=O)(=O)Nc2ccc3c(c2)C(=O)N(Cc2ccc(F)cc2)C3=O)cc1`: the results for the IC50 in test [1], in test [2] and in test [4] were over 200 µM, 42.7 µM and 172 µM, respectively.

For `Cc1ccc(S(=O)(=O)Nc2ccc3c(c2)C(=O)N(Cc2ccc(Cl)cc2)C3=O)cc1`, the IC50 was over 200 µM in test [1], 32.6 µM in test [2], 188 µM in test [3] and 155 µM in test [4].

Turning to `Cc1ccc(S(=O)(=O)Nc2ccc3c(c2)C(=O)N(CCNc2ccc(O)c(O)c2)C3=O)cc1`, the IC50 is over 200 µM in test [1], 44.5 µM in test [2], 28.8 µM in test [3] and 66.6 µM in test [4].

Take `Cc1ccc(S(=O)(=O)Nc2ccc3c(c2)C(=O)N(Cc2ccc(Cl)c(Cl)c2)C3=O)cc1`: the IC50 was over 200 µM in test [1], 28.7 µM in test [2], 122 µM in test [3] and 101 µM in test [4].

As for `Nc1ccc2c(c1)C(=O)N(CCNc1ccccc1)C2=O`, the IC50 in test [1] was over 200 µM; in test [2], 138 µM; in test [3], 144 µM; in test [4], over 200 µM.

Turning to `Cc1ccc(S(=O)(=O)Nc2ccc3c(c2)C(=O)N(N2CCOCC2)C3=O)cc1`, the IC50 was over 200 µM in test [1], 52.1 µM in test [2] and over 200 µM in test [4].
